{"source": "ChEMBL document CHEMBL5331118", "about": "“Allosteric Inhibitors of Macrophage Migration Inhibitory Factor (MIF) Interfere with Apoptosis-Inducing Factor (AIF) Co-Localization to Prevent Parthanatos” (J Med Chem, 2023)", "key": {"HeLa [1]": {"system": "HeLa", "assay": "Protection against MNNG-induced parthanatos in human HeLa cells assessed as restoration of original phenotype at 3.7 to 100 uM", "format": "functional, cell-based", "conditions": "dose 3.7-100 µM, TDE = time-dependent effect"}, "HeLa [2]": {"system": "HeLa", "assay": "Inhibition of MNNG-induced DNA damage in human HeLa cells preincubated for 2 hrs followed by MNNG addition by gel electrophoresis assay", "format": "functional, cell-based", "conditions": "dose 50.0 µM, TDE = time-dependent effect"}, "HeLa [3]": {"system": "HeLa", "assay": "Inhibition of MNNG-induced DNA damage in human HeLa cells preincubated for 2 hrs followed by MNNG addition and measured after 2 hrs by comet assay", "format": "functional, cell-based", "conditions": "time 4.0 hrs", "procedure,_shortened": "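Alkaline comet assay. HeLa cells were given 50 μM inhibitor or none for 2 h, then 10 μM MNNG for 2 h. Cells were embedded in 1% low-melt agarose and lysed overnight at 4 °C in alkaline lysis solution (pH > 13). Electrophoresis ran at pH > 12, 0.6 V/cm, 25 min. Slides were stained with 2.5 μg/mL PI, imaged by fluorescence microscopy and quantified by image analysis.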"}, "HeLa [4]": {"system": "HeLa", "assay": "Inhibition of MNNG-induced DNA damage in human HeLa cells preincubated for 2 hrs followed by MNNG addition and measured after 2 hrs by gel electrophoresis assay", "format": "functional, cell-based", "conditions": "dose 1.2-100 µM, time 4.0 hrs"}, "HeLa [5]": {"system": "HeLa", "assay": "Protection against MNNG-induced parthanatos in human HeLa cells assessed as cell viability preincubated for 3 hrs prior to MNNG addition and measured for 15 mins followed by fresh media replacement for 24 hrs by Hoechst 33342 and propidium iodide staining based flow cytometry analysis (reference value: 20 %)", "format": "functional", "conditions": "time 1635 min; 27.25 h", "procedure,_shortened": "(§1)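 HeLa cells in DMEM/10% FBS, 5×10^5 per well, were pretreated 3 h with 100 μM inhibitor, then given 50 μM MNNG for 15 min. Medium was replaced and cells were cultured 24 h. Trypsinized cells were stained with 7 μM Hoechst 33342 and 2 μM PI and analysed by flow cytometry. Hoechst-only cells were counted as live, Hoechst+PI cells as dead.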"}, "HeLa [6]": {"system": "HeLa", "assay": "Induction of DNA damage in human HeLa cells by comet assay", "format": "toxicity, cell-based"}, "HeLa [7]": {"system": "HeLa", "assay": "Protection against MNNG-induced parthanatos in human HeLa cells assessed as cell viability preincubated for 3 hrs prior to MNNG addition and measured for 15 mins followed by fresh media replacement for 24 hrs by Hoechst 33342 and propidium iodide staining based flow cytometry analysis", "format": "functional", "conditions": "time 1635.0 min", "procedure,_shortened": "as §1"}, "[8]": {"target": "T1, Macrophage migration inhibitory factor (Homo sapiens) (UniProt P14174)", "T1 sequence (whole entry)": "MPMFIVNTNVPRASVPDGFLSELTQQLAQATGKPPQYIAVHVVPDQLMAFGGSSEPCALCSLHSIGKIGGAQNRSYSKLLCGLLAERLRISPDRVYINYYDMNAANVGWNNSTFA", "assay": "Reversible inhibition of recombinant human MIF tautomerase activity expressed in Escherichia coli BL21 assessed as recovery of enzyme activity at 25 uM using PP as substrate preincubated for 10 mins followed by substrate addition and measured after 20 mins by jump dilution method", "conditions": "time 30.0 min"}, "HeLa [9]": {"system": "HeLa", "assay": "Inhibition of MIF nuclear translocation in human HeLa cells at 100 uM preincubated for 3 hrs followed by MNNG stimulation for 15 mins by immunofluorescence staining based confocal microscopic analysis", "format": "functional, cell-based", "conditions": "time 195.0 min", "procedure,_shortened": "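HeLa cells on coverslips got ±100 μM inhibitor for 3 h, then MNNG (50 μM, 15 min), and were incubated overnight. They were methanol-fixed and blocked with 2% BSA. MIF was stained with a rabbit polyclonal and Alexa488 secondary, AIF with a mouse monoclonal and Alexa647 secondary, and nuclei with NucBlue. Nuclear localization was imaged by confocal microscopy.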"}, "HeLa [10]": {"system": "HeLa", "assay": "Protection against MNNG-induced parthanatos in human HeLa cells assessed as restoration of original phenotype after 0.5 to 3 hrs", "format": "functional, cell-based", "conditions": "time 0.5-3 hrs"}, "[11]": {"target": "T1, Macrophage migration inhibitory factor (Homo sapiens)", "assay": "Inhibition of recombinant C-terminal His-tagged human MIF tautomerase activity expressed in Escherichia coli BL21 assessed as residual activity at 10 uM using PP as substrate preincubated for 10 mins and followed by substrate addition and measured for 3 mins by microplate reader analysis relative to control", "conditions": "time 13.0 min"}}, "note": "Activity calls are given as the source filed them. No cut-off for these calls is given here."}
{"smiles": "O=C(Nc1ccccc1)c1ccc(-n2cc(C(=O)NCc3cccs3)nn2)cc1", "values": [{"measurement": "Activity", "setting": "HeLa [1]", "value": "Tde"}, {"measurement": "inhibition", "setting": "HeLa [2]", "value": "Tde"}, {"measurement": "inhibition", "setting": "HeLa [3]", "value": "Active"}, {"measurement": "inhibition", "setting": "HeLa [4]", "value": "Dose-Dependent Effect"}, {"measurement": "Activity", "setting": "HeLa [5]", "value": 50, "unit": "%"}, {"measurement": "Activity", "setting": "HeLa [6]", "value": "Non-Toxic"}, {"measurement": "Activity", "setting": "HeLa [7]", "value": "Dose-Dependent Effect"}, {"measurement": "inhibition", "setting": "[8]", "value": "Active"}, {"measurement": "inhibition", "setting": "HeLa [9]", "value": "Active"}, {"measurement": "Activity", "setting": "HeLa [10]", "value": "Dose-Dependent Effect"}]}
{"smiles": "O=C(NCCc1ccccc1)c1cn(-c2cccc3ncccc23)nn1", "values": [{"measurement": "Activity", "setting": "[11]", "value": 68, "unit": "%"}]}
{"smiles": "N#Cc1ccc(-n2cc(C(=O)Nc3ccc(Br)cc3)nn2)cc1", "values": [{"measurement": "Activity", "setting": "[11]", "value": 44, "unit": "%"}]}
